An excerpt weighted towards active compounds, which were near 2.5% of everything screened.
MBD2 DNA inh – inhibitors of MBD2 binding to methylated DNA, primary screen, biochemical, TR-FRET, DNA-binding domain, human. Methyl-CpG-binding domain protein 2 (Homo sapiens), Q9UBB5. MBD2 binding to methylated oligonucleotide. inhibition, % at 4.4 µM. hit rate 0.31% among 370,000; in the data active means inhibition above about 13%
UHRF1 binding – UHRF1 methylated DNA binding inhibitors, primary screen, counter-screen for MBD2 inhibitor project, biochemical, TR-FRET, human UHRF1, single concentration; hit rate 0.75% among 370,000; AID 687016, 2013; UHRF1 binding to methylated oligo; E3 ubiquitin-protein ligase UHRF1 (Homo sapiens), Q96T88; inhibition, % at 4.4 µM; in the data active means inhibition above about 21%;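 further: UHRF1 SRA domain binding a hemimethylated CpG hairpin DNA probe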
Rin1 Abl inh – inhibitors of Rin1-Abl protein binding, primary screen, biochemical, TR-FRET; inhibition, % at 7.35 µM; hit rate 0.4% among 360,000; in the data active means inhibition above about 5%, passing the limit was not always enough
Target sequence (P00519 whole entry, looked up): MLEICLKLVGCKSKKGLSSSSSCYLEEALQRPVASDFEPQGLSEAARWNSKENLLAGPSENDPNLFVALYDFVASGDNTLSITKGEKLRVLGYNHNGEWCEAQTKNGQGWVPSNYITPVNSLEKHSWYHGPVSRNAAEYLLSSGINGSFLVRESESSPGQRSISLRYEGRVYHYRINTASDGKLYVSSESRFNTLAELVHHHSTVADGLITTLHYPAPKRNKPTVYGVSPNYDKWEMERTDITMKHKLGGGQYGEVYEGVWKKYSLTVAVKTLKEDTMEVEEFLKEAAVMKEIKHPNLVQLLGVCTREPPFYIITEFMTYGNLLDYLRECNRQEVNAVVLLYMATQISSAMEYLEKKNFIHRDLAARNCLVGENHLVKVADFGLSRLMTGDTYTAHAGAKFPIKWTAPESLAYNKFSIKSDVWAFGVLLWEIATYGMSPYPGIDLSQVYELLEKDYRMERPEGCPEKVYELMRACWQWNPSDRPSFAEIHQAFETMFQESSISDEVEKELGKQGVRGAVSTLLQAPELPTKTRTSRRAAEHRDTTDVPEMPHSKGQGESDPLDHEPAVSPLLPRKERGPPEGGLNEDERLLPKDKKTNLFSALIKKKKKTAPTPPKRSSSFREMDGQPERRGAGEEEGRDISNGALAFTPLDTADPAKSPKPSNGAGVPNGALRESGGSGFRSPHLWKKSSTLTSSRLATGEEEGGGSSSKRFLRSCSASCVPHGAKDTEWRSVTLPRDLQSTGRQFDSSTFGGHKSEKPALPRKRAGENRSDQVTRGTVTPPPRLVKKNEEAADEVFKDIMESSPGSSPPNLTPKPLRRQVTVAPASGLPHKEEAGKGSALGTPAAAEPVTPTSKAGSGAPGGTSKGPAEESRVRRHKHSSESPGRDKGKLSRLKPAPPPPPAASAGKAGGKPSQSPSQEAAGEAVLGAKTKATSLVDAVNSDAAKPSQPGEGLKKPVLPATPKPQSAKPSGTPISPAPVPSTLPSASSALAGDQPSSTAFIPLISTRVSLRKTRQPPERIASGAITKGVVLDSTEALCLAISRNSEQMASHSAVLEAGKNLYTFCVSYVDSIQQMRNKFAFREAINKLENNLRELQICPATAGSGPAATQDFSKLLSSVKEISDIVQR
Target sequence (Q13671 whole entry, looked up): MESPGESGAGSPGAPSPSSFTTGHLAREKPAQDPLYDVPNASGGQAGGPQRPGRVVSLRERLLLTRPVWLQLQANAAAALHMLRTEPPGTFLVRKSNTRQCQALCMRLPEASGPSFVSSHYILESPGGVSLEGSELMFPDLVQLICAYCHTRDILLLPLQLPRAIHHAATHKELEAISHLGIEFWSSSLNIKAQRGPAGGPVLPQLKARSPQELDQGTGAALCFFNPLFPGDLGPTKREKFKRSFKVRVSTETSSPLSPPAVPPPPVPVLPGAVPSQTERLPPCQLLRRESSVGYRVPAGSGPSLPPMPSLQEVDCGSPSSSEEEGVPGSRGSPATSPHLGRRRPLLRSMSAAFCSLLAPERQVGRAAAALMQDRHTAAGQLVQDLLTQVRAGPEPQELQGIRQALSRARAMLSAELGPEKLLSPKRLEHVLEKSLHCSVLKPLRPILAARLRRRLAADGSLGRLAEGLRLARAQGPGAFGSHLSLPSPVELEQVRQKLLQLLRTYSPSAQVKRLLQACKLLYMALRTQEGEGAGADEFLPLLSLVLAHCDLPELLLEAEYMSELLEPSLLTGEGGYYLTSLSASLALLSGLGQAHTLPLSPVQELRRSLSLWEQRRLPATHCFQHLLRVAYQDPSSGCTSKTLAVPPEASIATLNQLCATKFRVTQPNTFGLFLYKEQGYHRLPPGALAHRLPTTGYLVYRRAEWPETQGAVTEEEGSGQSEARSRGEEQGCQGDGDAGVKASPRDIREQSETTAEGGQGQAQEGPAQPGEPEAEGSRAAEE
Beta2AR agonist – beta2AR agonists driving receptor internalization, primary screen, cell-based, FAP fluorogen, flow cytometry; AID 504454, 2011; Beta-2 adrenergic receptor (Homo sapiens), P07550; Am2.2-beta2AR cells; response, % (no concentration beside the values); hit rate 0.43% among 340,000;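 active means response above a set limit, near 3 SD of response in nonfluorescent compounds, cut at about 42% in these data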
ABHD5 PLIN5 PPI – ABHD5-PLIN5 interaction inhibitors, primary screen, cell lysate, split luciferase complementation, luminescence. inhibition, % at 4 µM. AID 602281, 2012. hit rate 0.78% among 360,000. Split G. princeps luciferase complementation, 4 h;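 active means inhibition above the mean inhibition across every tested compound plus 3 SD, cut at about 22% in these data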
Arr AP2 block – inhibitors of beta-arrestin/AP2 binding, primary screen, biochemical, GPCR trafficking, flow cytometry; beta-arrestin 1 C-terminal peptide binding to AP2 beta2-adaptin appendage (human); FITC-arrestin peptide / GST-AP2 beads; AP2 beta2 appendage carries R879A mutation; inhibition, % at 10 µM; hit rate 0.31% among 340,000;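 active means inhibition above a set limit, near 3 SD of compounds lacking own fluorescence, cut at about 54% in these data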
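System: GST-AP2 R879A glutathione beads | Also added: FITC-arrestin peptide, 50 nM | Times: 12 min plus 1 h, RT | Signal: Bead flow cytometry, FITC channel | Buffer or medium: PBS with 0.05% Tween 20 and 0.1% BSA | Read-out basis: Percent drop in bead-associated FITC signal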
Rin1-Abl confirm – Rin1-Abl binding inhibitor retest, confirmation, biochemical, TR-FRET; purified proteins; inhibition, % at 7.35 µM; hit rate 49% among 1,300; AID 602124, 2011; shares compounds with Rin1 Abl inh
GFP quench-1 – GFP fluorescence inhibitors and quenchers, artefact control for Rin1-Abl interaction inhibitor project, biochemical | inhibitors/quenchers counterscreen | inhibition, % at 6.75 µM | AID 602125, 2011 | shares compounds with Rin1 Abl inh | hit rate 8.5% among 1,300;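 further: ABL1-eGFP fusion protein alone without its partner RIN1-SBP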
GFP quench DR – GFP fluorescence inhibitors and quenchers, dose response, artefact control for Rin1-Abl interaction inhibitor project, biochemical; shares compounds with Rin1 Abl inh; GFP fluorescence interference/quenching counterscreen; IC50, µM; 230 tested, under 10 active; AID 602182, 2012; call rule not given here;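 further: ABL1-eGFP fusion protein alone without its RIN1 binding partner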
GFP quench-2 – GFP fluorescence inhibitors and quenchers, late-stage follow-up, artefact control for Rin1-Abl interaction inhibitor project, biochemical, dose response. IC50, µM. GFP fluorescence quenching counterscreen. 25 tested, under 10 active. shares compounds with Rin1 Abl inh; call rule not given here
Each line names hits and unclear results; the compound was inactive in the other large screens (follow-up assays come after a bar, where shown). Unless noted, no stated cut-off is given here; in the data, active means inhibition above about 6.5%; inactive means the rest.

O=C(c1ccc(OC2CCN(C/C=C/c3ccccc3)CC2)cc1)N1CCCCC1	Rin1 Abl inh 6.3 | Rin1-Abl confirm inactive | GFP quench-1 inactive
O=C(O)c1cccc(NC2=C(N3CCOCC3)C(=O)c3ccccc3C2=O)c1	Rin1 Abl inh 7.2 | Rin1-Abl confirm inactive | GFP quench-1 inactive
CCOC(=O)CCCCCC(=O)Nc1ccc2c(c1)C(=O)N([C@@H](C)CO)C[C@@H](C)[C@H](CN(C)C(=O)Nc1ccccc1)OCCCC[C@H](C)O2	Rin1 Abl inh 16.1 (no result: Beta2AR agonist, Arr AP2 block) | Rin1-Abl confirm 18.4 | GFP quench-1 inactive | GFP quench DR inactive
CCCCCCn1c(C(C)O)nc2ccccc21 (stereo not drawn)	Rin1 Abl inh 21 | Rin1-Abl confirm inactive | GFP quench-1 inactive
Cc1cc(NC(=O)c2ccc(NS(=O)(=O)c3ccccc3)cc2)no1	none (no result: Rin1 Abl inh, Beta2AR agonist, ABHD5 PLIN5 PPI, Arr AP2 block)
CCCCn1c(SCC2CCCO2)nc2cc(S(N)(=O)=O)ccc21 (stereo not drawn)	Rin1 Abl inh 5.9 | Rin1-Abl confirm inactive | GFP quench-1 inactive
Cc1cccc(-c2cccc3c4c([nH]c23)[C@@H]2C[C@H](N(C)C(=O)c3ccccc3C)[C@H]([C@H](C)O)C(=O)N2CC4)c1	none (no result: Rin1 Abl inh, Beta2AR agonist, ABHD5 PLIN5 PPI, Arr AP2 block)
Cc1nn(CC(=O)O)c(C)c1[N+](=O)[O-]	none
CCOCC(=O)N1CCc2ccccc21	Rin1 Abl inh 6.3 | Rin1-Abl confirm inactive | GFP quench-1 inactive
O=C(CCCl)NC1CCCCN(Cc2ccc(OC(F)(F)F)cc2)C1=O (stereo not drawn)	none (no result: Rin1 Abl inh, Beta2AR agonist, ABHD5 PLIN5 PPI, Arr AP2 block)
CCC1(CC)C(=O)C2=C3C1[C@H](C(=O)OC)C=C(C(=O)OC)C[C@H]3n1c(=O)n(-c3ccccc3)c(=O)n1[C@H]2C (stereo partly drawn)	Rin1 Abl inh 24 | Rin1-Abl confirm 23 | GFP quench-1 inactive | GFP quench DR inactive
Cc1occc1-c1nnc(SCC(=O)Nc2ccncc2)n1-c1ccccc1	none (no result: Rin1 Abl inh, Beta2AR agonist, ABHD5 PLIN5 PPI, Arr AP2 block)
OCCNc1ncnc2c1ncn2[C@H]1CN(Cc2ccc(Cl)cc2)C[C@@H](CO)O1	Rin1 Abl inh 7.2 (no result: Beta2AR agonist, Arr AP2 block) | Rin1-Abl confirm inactive | GFP quench-1 inactive
CN(C(=O)c1ccc(NC(=O)Cc2ccc(NC(=O)C3CCN(C(=O)c4ccccc4)CC3)cc2)cc1)C1CC1	Rin1 Abl inh 77.2 | Rin1-Abl confirm 79.3 | GFP quench-1 inactive | GFP quench DR inactive | GFP quench-2 inactive
COc1ccc(C2C(C(=O)Nc3cc(OC)ccc3OC)CCC(=O)N2c2ccc(OC)cc2)cc1 (stereo not drawn)	none (no result: Rin1 Abl inh, Beta2AR agonist, ABHD5 PLIN5 PPI, Arr AP2 block)
CCC[C@H]1[C@@H](N(C)Cc2ccccc2)CC[C@@]23CCCN2C(=O)CCC[C@@H]13	none (no result: Rin1 Abl inh, Beta2AR agonist, ABHD5 PLIN5 PPI, Arr AP2 block)
COc1cc(/C=N/NC(=O)CSc2ccccn2)ccc1OC(C)C	Rin1 Abl inh 17 | Rin1-Abl confirm 26 | GFP quench-1 inactive | GFP quench DR inactive
O=C1CN(C(=O)COC(=O)/C=C/c2ccc(S(=O)(=O)N3CCOCC3)cc2)c2ccccc2N1	none
COc1ccccc1CNC(=O)NC1CCN(CC(=O)Nc2ccc3c(c2)OCCO3)CC1	none (no result: Rin1 Abl inh, Beta2AR agonist, ABHD5 PLIN5 PPI, Arr AP2 block)
COC(=O)c1cc(O)c(O)c(O)c1	Rin1 Abl inh 18 | Rin1-Abl confirm 17 | GFP quench-1 inactive
CCOC(=O)c1csc(N)n1	none
CC(=O)C(Cc1ccccc1)NC(=O)CN1CCc2ccccc2C1 (stereo not drawn)	none
CC(=O)NC(Cc1ccc2c(c1)OCO2)C(=O)N1CCCN(C(C)=O)CC1 (stereo not drawn)	none (no result: Rin1 Abl inh, Beta2AR agonist, ABHD5 PLIN5 PPI, Arr AP2 block)
Cc1cc(C(=O)COC(=O)c2ccc[nH]c2=O)c(C)n1-c1ccccc1F	none
CC(=O)Nc1ccc(CNc2nc(NCC3CC3)nc3ccsc23)cc1	Rin1 Abl inh 7.2 (no result: Beta2AR agonist, Arr AP2 block) | Rin1-Abl confirm inactive | GFP quench-1 inactive
CCOc1ccccc1CN1CCN(Cc2c[nH]c3ccccc23)CC1CCO (stereo not drawn)	none
O=C(CCCSc1nc2ccccc2[nH]1)N1CCN(c2ccccc2)CC1	Rin1 Abl inh 7.0 | Rin1-Abl confirm 7.1 | GFP quench-1 inactive
COC(=O)c1ccc(Cl)c(NC(=O)CSc2nnc(-c3ccncc3)o2)c1	none
CCOC(=O)N1CCN(C(=O)CSc2nnc(Cc3cccn3C)n2CCc2ccccc2)CC1	Rin1 Abl inh 5.7 | Rin1-Abl confirm inactive | GFP quench-1 inactive
C[C@H](O)[C@@H]1CN2CCc3c([nH]c4c(-c5ccc6c(c5)OCO6)cccc34)[C@@H]2C[C@@H]1N(C)C(=O)Nc1ccccc1	none (no result: Rin1 Abl inh, Beta2AR agonist, ABHD5 PLIN5 PPI, Arr AP2 block)
O=c1cc(-c2ccc(O)c(O)c2)oc2cc(O)cc(O)c12	none
CNc1ccccc1/C(O)=C(\C#N)C(=O)NCc1cccs1	none (no result: Rin1 Abl inh, Beta2AR agonist, ABHD5 PLIN5 PPI, Arr AP2 block)
O=C(Nc1ccccc1Cl)c1ccc2ccccc2c1	Rin1 Abl inh 7.6 | Rin1-Abl confirm inactive | GFP quench-1 inactive
COC(=O)c1ccc(CSc2nnc(-c3ccncc3)o2)o1	Rin1 Abl inh 19 | Rin1-Abl confirm 39 | GFP quench-1 inactive | GFP quench DR inactive
Cc1c(F)cccc1NC(=O)CCCCCC1NC(=O)NC1C (stereo not drawn)	Rin1 Abl inh 86 | Rin1-Abl confirm 98 | GFP quench-1 inactive | GFP quench DR inactive
CC(C)COC(=O)N(C)C[C@H]1OCc2cnnn2CCCC(=O)N([C@H](C)CO)C[C@@H]1C	none (no result: Beta2AR agonist, Arr AP2 block)
CCOc1ccc(CCNC(=O)CN2C(=O)CCSc3ccccc32)cc1	Rin1 Abl inh 10.6 | Rin1-Abl confirm inactive | GFP quench-1 inactive
